# Reference: PubChem BioAssay AID651952 (The Scripps Research Institute Molecular Screening Center, 2012)
# Screen size: about 2,400 compounds; about 940 (39%) were called active. These entries were drawn from the full list. Unmarked numbers belong to inactive results.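 The calls were made as follows: active = inhibition above the plate's mean compound inhibition plus 3 SD, computed per plate (cut at about 22% in these data); inactive = the rest.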
# Experiment: reduced calcium signal in Ga16 cells – fluorescence, CHO-Ga16 cells, counter-screen for TAAR1 agonist project (AID 651952);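 also: 0% = EC80 ATP with DMSO and 100% = DMSO wells without ATP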
# Conditions: CHO-Ga16 ATP-induced calcium, Fluo-8 fluorescence; at 3 µM; stronger effect = higher value
# How it was run: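 replicates = triplicate wells per compound | material = CHO-Gα16 parent cell line without hTAAR1 | incubation = 17–24 h seeding, dye 75 min 37 °C, 30 min RT | measure = percent inhibition from peak-to-pre-ATP-basal fluorescence ratio, scaled between controls | signal = Fluo-8 fluorescence, Ex 470–495 nm, Em 515–575 nm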
row,SMILES,inhibition
1,Cc1ccc(S(=O)(=O)N(CC(=O)N2CCc3ccccc3C2)c2cccc(Cl)c2)cc1,18.1%
2,COc1ccc(C(=O)NC(=S)NNC(=O)c2c(-c3ccccc3)noc2C)cc1,14.4%
3,CCCCC(=O)NNC(=S)NC(=O)C(c1ccccc1)c1ccccc1,91% (active)
4,COc1ccc2cc(-c3[nH]ncc3CNCCn3nc(C)cc3C)ccc2c1,4.6%
5,Cc1cc2nc3c(=O)[nH]c(=O)nc-3n(C[C@H](O)[C@H](O)[C@H](O)CO)c2cc1C,60.5% (active)
6,Fc1ccc(NC(=S)N2CCc3[nH]c4ccccc4c3C2)cc1,22.9% (active)
7,CCCCCC(=O)NC(=S)NNC(=O)c1ccc([N+](=O)[O-])cc1,51.5% (active)
8,Cc1ccc(O)c(NC(=S)NC(=O)COc2ccc(Br)cc2)c1,92% (active)
9,Cc1ccc(Sc2cc(N3CCOCC3)nc(-c3ccccc3)n2)cc1,-8.38%
10,CCC(c1nnnn1Cc1ccco1)N(CCc1ccccc1)Cc1cc2cccc(C)c2[nH]c1=O (configuration not stated),13.9%
11,CCCOc1ccc(-c2c(C(=O)N/N=C/c3ccco3)nnn2-c2nonc2N)cc1,8.77%
12,Cc1ccn2c(=O)c(C(=O)NCCC3=CCCCC3)c(O)nc2c1,-3.36%
13,CSc1nc(N)c(C#N)c(-c2ccccc2Cl)c1C#N,23.4% (active)
14,CCCCc1c(-c2ccc(Cl)cc2)ncn1CCc1ccccc1OC,28% (active)
15,OC(CNCCc1ccc(Cl)cc1Cl)COc1ccccc1 (configuration not stated),16.3%
16,Cc1cccc(NC(=O)C(C)N2C(=O)C3C4CC(C(Br)C4Br)C3C2=O)c1 (configuration not stated),43.9% (active)
17,O=C(NCCc1ccccc1)/C(=C\c1ccc([N+](=O)[O-])cc1)NC(=O)c1ccccc1,9.72%
18,O=C(Nc1ccncc1)Nc1ccc(F)cc1,12.7%
19,CCC(c1nnnn1Cc1ccco1)N(CCc1ccccc1)Cc1cc2ccc(OC)cc2[nH]c1=O (configuration not stated),15.3%
20,CC(=O)Oc1ccc(Cn2c(C)c(C(=O)NCc3ccc(C#N)cc3)sc2=O)cc1,45.6% (active)
21,COc1cc(OC)c(-n2cc(-c3ccc(Cl)cc3)[nH]c2=O)cc1Cl,47.5% (active)
22,Cc1ccccc1-c1nc(CS(=O)(=O)CC(=O)N2CCc3ccccc3C2)c(C)o1,18.3%
